# Marks after values point to notes of the source that are not given here.
# Columns and labels:
# HIV-1 subtype B [1] = test: Change in plasma HIV-1 RNA, GSK3532795 monotherapy for 10 days; type: in vivo, human
# Procedure, shortened: (§1)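 HIV-1-infected adults aged 18–55 with plasma HIV-1 RNA ≥5000 copies/mL and CD4+ count ≥200 cells/µL, PI- and MI-naive, were randomized 4:1 to test compound or placebo, double-blind. Dosing was once daily by oral suspension after a ≥10-hour fast for 10 days: part A subtype B, 5–120 mg; part C subtype C, 40 or 120 mg. Plasma HIV-1 RNA was measured by real-time PCR at screening and on days 1–14, 17, 19 and 24–26.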
# HIV-1 subtype C = test: as above; type: in vivo, human; conditions: for Median of the maximum change from baseline in HIV-1 RNA / Median decline (baseline to day 11) in HIV-1 RNA: Part C
# Procedure, shortened: as §1
# [2] = Plasma pharmacokinetics of GSK3532795, part A; type: in vivo; conditions: human, oral
# Procedure, shortened: (§2)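 The test compound was given as monotherapy by oral suspension after a ≥10-hour fast, once daily for 10 days (part A subtype B, 5–120 mg; part C subtype C, 40 or 120 mg). Serial blood samples were taken on days 1 and 10, with troughs on days 2, 4, 6 and 8. Plasma levels were measured by validated LC/MS and analysed noncompartmentally. Dose proportionality was assessed with a power model on log exposure versus log dose.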
# [3] = Plasma pharmacokinetics of GSK3532795, part B; type: in vivo, human; conditions: for AUC increase compared with the same dose given as monotherapy: fed vs fasted monotherapy; for AUC / concentration at 24 h / Cmax / Tmax: human, plasma, oral; for AUC: AUCtau (%CV); for concentration at 24 h: C24 (%CV); for Cmax: Cmax (%CV); for Tmax: median (min–max)
# Procedure, shortened: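 Male subtype B-infected subjects took the test compound (40 or 80 mg) once daily with atazanavir 400 mg, or with atazanavir/ritonavir 300 mg/100 mg. Dosing was open-label, as an oral suspension with breakfast, for 28 days. Serial samples were taken on days 1 and 10, with troughs on days 2, 4, 6 and 8. Plasma levels were measured by validated LC/MS and analysed noncompartmentally.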
# [4] = Plasma pharmacokinetics of GSK3532795, part C; type: in vivo, human; conditions: for AUC / Cmax / Tmax: human, plasma, oral
# Procedure, shortened: as §2
# Safety assessments = type: in vivo, human; conditions: for Any AE / Deaths / Discontinuations due to AE(s) / Grade 3–4 related AEs / Laboratory abnormalities (grade 3–4) / Serious AEs: Parts A/C
# Procedure, shortened: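 Over the 10-day once-daily oral monotherapy (test compound or placebo, double-blind, fasted) and follow-up, staff recorded vital signs, physical examination, laboratory measurements, ECG and adverse events. Adverse events were coded with MedDRA version 17.1. Investigators graded their severity and their relationship to study drug.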
# HIV-1 subtype B [5] = test: Exposure–response relationship; type: in vivo, human; conditions: Part A
# Procedure, shortened: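 Part A subjects received the test compound orally, fasted, once daily for 10 days. Plasma concentration at 24 hours on day 10 was measured by validated LC/MS. It was related to the maximum change from baseline in log10 HIV-1 RNA with a 3-parameter […] Emax model, Y = E0 + Emax*C/(EC50 + C).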
# [6] = Solubility in aqueous media; type: physicochemical
# [7] = healthy subjects; ref Bristol-Myers Squibb, data on file; cited from earlier work
# [8] = cited from earlier work
# HIV-1 = conditions: cited from earlier work
# HIV-1 Gag = conditions: in vitro, compared with BVM; cited from earlier work
# [9] = Part B, fed, 40 mg + ATV 300 mg + RTV 100 mg QD
# [10] = Part B, fed, 40 mg + ATV 400 mg QD
# [11] = Part B, fed, 80 mg + ATV 400 mg QD
smiles,measurement,setting,value
C=C(C)[C@@H]1CC[C@]2(NCCN3CCS(=O)(=O)CC3)CC[C@]3(C)[C@H](CC[C@@H]4[C@@]5(C)CC=C(c6ccc(C(=O)O)cc6)C(C)(C)[C@@H]5CC[C@]43C)[C@@H]12 [GSK3532795],Decline in HIV-1 RNA,"HIV-1 subtype B [1]; Part A, 20–120 mg QD dose groups",> 1 log10
same,Plateau of decline in HIV-1 RNA,"HIV-1 subtype B [1]; Part A, 40–120 mg QD dose groups",approximately 1.64 log10 copies/mL
same,Median decline (baseline to day 11) in HIV-1 RNA,"HIV-1 subtype B [1]; Part A, 40–120 mg QD, consistently from approximately day 7",> 1 log10 copies/mL
same,Range of median of the maximum decline in HIV-1 RNA,"HIV-1 subtype B [1]; Part A, 40–120 mg QD, in the presence of baseline Gag polymorphisms (n = 15)",−1.43 to −1.98 log10 copies/mL
same,Median of the maximum change in HIV-1 RNA from baseline to study discharge on day 24,"HIV-1 subtype B [1]; Part A, across all GSK3532795 groups (5–120 mg QD)",−0.50 to −1.70 log10 copies/mL
same,Median maximum decline in HIV-1 RNA,HIV-1 subtype B [1]; following 10 days of monotherapy in subtype B–infected subjects,1.70 log10 copies/mL
same,Decline in HIV-1 RNA,"HIV-1 subtype C; 10 days of 40 mg or 120 mg QD monotherapy, subtype C–infected subjects with ≥1 of 3 Gag polymorphisms at baseline",> 1 log10
same,Median of the maximum change from baseline in HIV-1 RNA,HIV-1 subtype C; 40 mg QD,−1.35 log10 copies/mL
same,Median decline (baseline to day 11) in HIV-1 RNA,"HIV-1 subtype C; 40 mg QD, observed after day 8",> 1 log10 copies/mL
same,Median of the maximum change from baseline in HIV-1 RNA,HIV-1 subtype C; 120 mg QD,−1.26 log10 copies/mL
same,Median decline (baseline to day 11) in HIV-1 RNA,"HIV-1 subtype C; 120 mg QD, observed after day 10",> 1 log10 copies/mL
same,Tmax,[2],3 h
same,half-life,[2],30 to 35 h
same,AUC,[2]; 5 mg,2.72 µg·h/mL
same,Cmax,[2]; 5 mg,0.171 µg/mL
same,Tmax,[2]; 5 mg,3 h
same,concentration at 24 h,[2]; 5 mg,0.0816 µg/mL
same,half-life,[2]; 5 mg,32.7 h
same,AUC,[2]; 10 mg,5.17 µg·h/mL
same,Cmax,[2]; 10 mg,0.337 µg/mL
same,Tmax,[2]; 10 mg,3 h
same,concentration at 24 h,[2]; 10 mg,0.139 µg/mL
same,half-life,[2]; 10 mg,33.1 h
same,AUC,[2]; 20 mg,11.8 µg·h/mL
same,Cmax,[2]; 20 mg,0.705 µg/mL
same,Tmax,[2]; 20 mg,4 h
same,concentration at 24 h,[2]; 20 mg,0.326 µg/mL
same,half-life,[2]; 20 mg,29.7 h
same,AUC,[2]; 40 mg,23 µg·h/mL
same,Cmax,[2]; 40 mg,1.48 µg/mL
same,Tmax,[2]; 40 mg,3 h
same,concentration at 24 h,[2]; 40 mg,0.713 µg/mL
same,half-life,[2]; 40 mg,33.8 h
same,AUC,[2]; 80 mg,39.3 µg·h/mL
same,Cmax,[2]; 80 mg,2.47 µg/mL
same,Tmax,[2]; 80 mg,3 h
same,concentration at 24 h,[2]; 80 mg,1.15 µg/mL
same,half-life,[2]; 80 mg,30 h
same,AUC,[2]; 120 mg,44.2 µg·h/mL
same,Cmax,[2]; 120 mg,2.81 µg/mL
same,Tmax,[2]; 120 mg,2.5 h
same,concentration at 24 h,[2]; 120 mg,1.29 µg/mL
same,half-life,[2]; 120 mg,34.9 h
same,Increase in exposures compared with the same dose given as monotherapy fasted,[3]; GSK3532795 + ATV alone in the fed state,up to 50%
same,AUC increase compared with the same dose given as monotherapy,"[3]; Part B, 40 mg + ATV alone",approximately 40%
same,AUC increase compared with the same dose given as monotherapy,"[3]; Part B, 80 mg + ATV alone",~50%
same,Exposures higher with ATV/RTV relative to administration with ATV alone,"[3]; Part B, GSK3532795 40 mg",~ 10%
same,Increase in exposures between 40 mg and 80 mg,"[3]; Part B, coadministered with ATV alone, fed",~ 2 fold
same,Tmax delay,"[3]; Part B, with ATV ± RTV in the fed state",1 to 2 h
same,AUC,[3]; [9],34.2 µg·h/mL
same,AUC,[3]; [10],31.4 µg·h/mL
same,AUC,[3]; [11],59.9 µg·h/mL
same,concentration at 24 h,[3]; [9],1.16 µg/mL
same,concentration at 24 h,[3]; [10],1.1 µg/mL
same,concentration at 24 h,[3]; [11],2.01 µg/mL
same,Cmax,[3]; [9],1.85 µg/mL
same,Cmax,[3]; [10],1.67 µg/mL
same,Cmax,[3]; [11],3.16 µg/mL
same,Tmax,[3]; [9],5 h
same,Tmax,[3]; [10],4.5 h
same,Tmax,[3]; [11],4.5 h
same,Increase in Cmax and AUCtau between 40 mg and 120 mg,"[4]; Part C, monotherapy, less than dose-proportional",~ 2 fold
same,AUC,[4]; 40 mg,25.6 µg·h/mL
same,Cmax,[4]; 40 mg,1.56 µg/mL
same,Tmax,[4]; 40 mg,3 h
same,AUC,[4]; 120 mg,54 µg·h/mL
same,Cmax,[4]; 120 mg,3.38 µg/mL
same,Tmax,[4]; 120 mg,3 h
same,Any AE,Safety assessments; 5 mg QD (n=8),5 (62.5) n (%)
same,Deaths,Safety assessments; 5 mg QD (n=8),0 n (%)
same,Discontinuations due to AE(s),Safety assessments; 5 mg QD (n=8),0 n (%)
same,Grade 3–4 related AEs,Safety assessments; 5 mg QD (n=8),0 n (%)
same,Laboratory abnormalities (grade 3–4),Safety assessments; 5 mg QD (n=8),0 n (%)
same,Serious AEs,Safety assessments; 5 mg QD (n=8),0 n (%)
same,Any AE,Safety assessments; 10 mg QD (n=8),4 (50.0) n (%)
same,Deaths,Safety assessments; 10 mg QD (n=8),0 n (%)
same,Discontinuations due to AE(s),Safety assessments; 10 mg QD (n=8),0 n (%)
same,Grade 3–4 related AEs,Safety assessments; 10 mg QD (n=8),0 n (%)
same,Laboratory abnormalities (grade 3–4),Safety assessments; 10 mg QD (n=8),0 n (%)
same,Serious AEs,Safety assessments; 10 mg QD (n=8),0 n (%)
same,Any AE,Safety assessments; 20 mg QD (n=8),4 (50.0) n (%)
same,Deaths,Safety assessments; 20 mg QD (n=8),0 n (%)
same,Discontinuations due to AE(s),Safety assessments; 20 mg QD (n=8),0 n (%)
same,Grade 3–4 related AEs,Safety assessments; 20 mg QD (n=8),0 n (%)
same,Laboratory abnormalities (grade 3–4),Safety assessments; 20 mg QD (n=8),0 n (%)
same,Serious AEs,Safety assessments; 20 mg QD (n=8),0 n (%)
same,Any AE,Safety assessments; 40 mg QD (n=16),8 (50.0) n (%)
same,Deaths,Safety assessments; 40 mg QD (n=16),0 n (%)
same,Discontinuations due to AE(s),Safety assessments; 40 mg QD (n=16),0 n (%)
same,Grade 3–4 related AEs,Safety assessments; 40 mg QD (n=16),0 n (%)
same,Laboratory abnormalities (grade 3–4),Safety assessments; 40 mg QD (n=16),0 n (%)
same,Serious AEs,Safety assessments; 40 mg QD (n=16),0 n (%)
same,Any AE,Safety assessments; 80 mg QD (n=8),7 (87.5) n (%)
same,Deaths,Safety assessments; 80 mg QD (n=8),0 n (%)
same,Discontinuations due to AE(s),Safety assessments; 80 mg QD (n=8),0 n (%)
same,Grade 3–4 related AEs,Safety assessments; 80 mg QD (n=8),0 n (%)
same,Laboratory abnormalities (grade 3–4),Safety assessments; 80 mg QD (n=8),0 n (%)
same,Serious AEs,Safety assessments; 80 mg QD (n=8),0 n (%)
same,Any AE,Safety assessments; 120 mg QD (n=15),10 (66.6) n (%)
same,Deaths,Safety assessments; 120 mg QD (n=15),0 n (%)
same,Discontinuations due to AE(s),Safety assessments; 120 mg QD (n=15),0 n (%)
same,Grade 3–4 related AEs,Safety assessments; 120 mg QD (n=15),0 n (%)
same,Serious AEs,Safety assessments; 120 mg QD (n=15),0 n (%)
same,Laboratory abnormalities (grade 3–4),"Safety assessments; 120 mg QD (n=15), grade 3 transient neutropenia reported as related to GSK3532795",1 (6.7)^c n (%)
same,Cases of hyperbilirubinemia,Safety assessments; during GSK3532795 monotherapy,no cases
same,Predicted maximum decline in HIV-1 RNA from baseline,HIV-1 subtype B [5]; Emax model,approximately 1.7 log10 copies/mL
same,C24 at which apparent response plateau was achieved,HIV-1 subtype B [5]; steady-state C24 vs maximum change in HIV-1 RNA,≥ 500 ng/mL
same,solubility,[6],< 1 µg/mL
same,Half-life (T1/2),[7],approximately 35 hours
same,Human serum binding,[8],86%
same,EC50 shift in the presence of serum,HIV-1,5.4 fold
same,"Effect when combined with other antiretrovirals, including integrase inhibitors",HIV-1; in vitro studies,additive
same,Binding to HIV-1 Gag,HIV-1 Gag,binds reversibly to HIV-1 Gag with greater affinity than BVM

# Source: article PMC5848258 (Clinical Infectious Diseases: An Official Publication of …, 2017)
